Measured values: ChEMBL document CHEMBL1124574, “Lipophilic analogues of sparsomycin as strong inhibitors of protein synthesis and tumor growth: a structure-activity relationship study” (J Med Chem, 1989)
Converted amounts (≈) assume the structure as drawn. The source made the active and inactive calls. No cut-off for these calls is given here.

How the values were obtained:
WiDr [1] = assay: In vitro inhibition of cell growth in Human WiDr colon carcinoma cell line; assay type: functional; settings: read-out: ID50 (the source's name)
[2] = Partition coefficient (logP); settings: octanol/water
Escherichia coli [3] = assay: In vitro inhibition of polyuridylic acid dependent polyphenylalanine synthesis using ribosomes from Escherichia coli; assay type: functional; settings: read-out: ED50 (the source's name)
Escherichia coli [4] = assay: In vitro inhibition of modified fragment reaction using ribosomes from Escherichia coli; assay type: functional; settings: read-out: ED50 (the source's name)
[5] = (§1) Kinetic constant was determined
L1210 [6] = assay: In Vivo evaluation for the acute toxicity by L1210 clonogenic assay; assay type: functional, Mus musculus
T-24 = assay: In vitro inhibition of cell growth in T24 bladder carcinoma cell line; assay type: functional; settings: Homo sapiens, read-out: ID50 (the source's name)
Escherichia coli [7] = assay: In vitro inhibition of Puromycin reaction in the ribosomes from Escherichia coli; assay type: functional; settings: read-out: ED50 (the source's name)
Saccharomyces cerevisiae [8] = assay: In vitro inhibition of polyuridylic acid dependent polyphenylalanine synthesis using ribosomes from Saccharomyces cerevisiae; assay type: functional; settings: read-out: ED50 (the source's name)
L1210 [9] = assay: In vitro inhibition of cell growth in L1210 murine leukemia cells; assay type: functional; settings: Mus musculus, read-out: ID50 (the source's name)
Saccharomyces cerevisiae [10] = assay: In vitro inhibition of modified fragment reaction using ribosomes from Saccharomyces cerevisiae; assay type: functional; settings: read-out: ED50 (the source's name)
[11] = In Vivo evaluation for the acute toxicity in mice; settings: mouse
[12] = Water solubility was determined
[13] = lipophilicity parameter (Rm) was determined; settings: RP-8 HPTLC, 60% methanol/water
Escherichia coli [14] = assay: In vitro inhibition of cell growth in Escherichia coli MRE600; assay type: functional; settings: read-out: ED50 (the source's name)
Escherichia coli [15] = assay: In vitro inhibition of cell growth in Escherichia coli; assay type: functional; settings: read-out: ED50 (the source's name)
[16] = as §1; assay type: ADME
Escherichia coli [17] = assay: In vitro inhibition of modified fragment reaction using ribosomes from Escherichia coli; Inactive at 100 uM; assay type: functional
Summary of the method: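 Peptidyl transferase assayed by the fragment-reaction protocol, but with intact N-acetyl-Phe-tRNA as substrate in place of its terminal pentanucleotide; ribosomes from the organism named in the line; 50% inhibitory value derived.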

Saccharomyces cerevisiae [18] = assay: In vitro inhibition of polyuridylic acid dependent polyphenylalanine synthesis using ribosomes from Saccharomyces cerevisiae; Inactive at 100 uM; assay type: functional
[19] = lipophilicity parameter(Rm) was determined; assay type: physicochemical; settings: RP-8 HPTLC, 60% methanol/water
Summary of the method: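 Rf measured by reversed-phase RP-8 HPTLC, eluent 60% methanol/water; Rm computed as log(1/Rf − 1).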

WiDr [20] = assay: In vitro inhibition of cell growth in Human WiDr colon carcinoma cell line; NT means not tested; assay type: functional; settings: read-out: ID50 (the source's name)
Summary of the method: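 Human tumor cell line cytotoxicity measured by the automated PIT method (propidium iodide, ink, Triton X-100); ID50 calculated.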

SMILES	IC50 (WiDr [1])	logP [2]	EC50 (Escherichia coli [3])	EC50 (Escherichia coli [4])	log k0 [5]	T/C (L1210 [6])	IC50 (T-24)	EC50 (Escherichia coli [7])	EC50 (Saccharomyces cerevisiae [8])	IC50 (L1210 [9])	EC50 (Saccharomyces cerevisiae [10])	LD50 [11]	solubility [12]	Rm [13]	EC50 (Escherichia coli [14])	EC50 (Escherichia coli [15])	also measured
CCCCCSC[S+]([O-])C[C@H](CO)NC(=O)/C=C/c1c(C)nc(O)nc1O (stereo not given in full)	0.4 µM	0.6	1 µM	2.6 µM	1.168	386%	0.28 µM	0.03 µM	0.17 µM	0.06 µM	2.7 µM	4.7 mg/kg	280 µg/mL (≈ 671 µM)	0.16	1 µM	–	–
Cc1nc(O)nc(O)c1/C=C/C(=O)N[C@@H](CO)C[S+]([O-])CSC1CCCCC1 (stereo not given in full)	–	–	6.6 µM	5.2 µM	–	–	–	0.04 µM	5.1 µM	0.6 µM	12 µM	–	–	–	7.5 µM	–	–
CCCCCCCCSC[S+]([O-])C[C@H](C)NC(=O)/C=C/c1c(C)nc(O)nc1O (stereo not given in full)	0.28 µM	> 2.42	8.5 µM	46 µM	–	–	0.14 µM	0.46 µM	1.4 µM	0.03 µM	60 µM	–	15 µg/mL (≈ 33.8 µM)	1.151	–	15 µM	Log Ko [16]: 3.533
CCCCCCC[S+]([O-])C[C@H](CO)NC(=O)/C=C/c1c(C)nc(O)nc1O (stereo not given in full)	0.28 µM	1.02	0.48 µM	9 µM	–	330%	0.16 µM	0.04 µM	0.1 µM	0.15 µM	5.8 µM	6.1 mg/kg	220 µg/mL (≈ 551 µM)	0.56	–	1.4 µM	Log Ko [16]: 1.771
CCC[S+]([O-])C[C@H](C)NC(=O)/C=C/c1c(C)nc(O)nc1O (stereo not given in full)	–	–	80 µM	–	–	–	–	0.38 µM	200 µM	0.45 µM	–	–	–	–	9.5 µM	–	–
Cc1nc(O)nc(O)c1/C=C/C(=O)N[C@@H](C)C[S+]([O-])CCl (stereo not given in full)	–	–	86 µM	–	–	–	–	–	–	0.15 µM	–	–	–	–	–	7.5 µM	ED50 (Escherichia coli [17]): inactive; ED50 (Saccharomyces cerevisiae [18]): inactive
CCCCSC[S+]([O-])C[C@H](CO)NC(=O)/C=C/c1c(C)nc(O)nc1O (stereo not given in full)	0.31 µM	0.143	1.8 µM	5.1 µM	0.777	156%	0.23 µM	0.06 µM	1 µM	0.1 µM	4.8 µM	2.33 mg/kg	570 µg/mL (≈ 1410 µM)	-0.028	3 µM	–	–
Cc1nc(O)nc(O)c1/C=C/C(=O)N[C@@H](CO)C[S@@+]([O-])CCl	–	–	–	–	–	–	–	–	–	–	–	–	–	–	–	20 µM	–
CCCCCCCCCC[S+]([O-])C[C@H](CO)NC(=O)/C=C/c1c(C)nc(O)nc1O (stereo not given in full)	–	–	1.8 µM	5000 µM	–	–	–	0.08 µM	0.2 µM	0.14 µM	700 µM	–	–	–	–	3 µM	–
CC(=O)NCCSC[S+]([O-])C[C@H](CO)NC(=O)/C=C/c1c(C)nc(O)nc1O (stereo not given in full)	–	–	34 µM	60 µM	–	–	–	1 µM	32 µM	1.9 µM	56 µM	–	–	–	100 µM	–	–
CSC[S+]([O-])C[C@H](CO)NC(=O)/C=C/c1c(C)[nH]c(=O)[nH]c1=O (stereo not given in full)	0.92 µM	-1.71	8.5 µM	3.2 µM	-0.676	117%	0.91 µM	0.1 µM	5.2 µM	0.48 µM	2.8 µM	0.26 mg/kg	3800 µg/mL (≈ 10500 µM)	–	11 µM	–	Rm [19]: -0.638
CSC[S+]([O-])C[C@H](C)NC(=O)/C=C/c1c(C)nc(O)nc1O (stereo not given in full)	–	-0.699	14.6 µM	18 µM	-0.209	216%	0.44 µM	0.25 µM	50 µM	0.07 µM	39 µM	2.33 mg/kg	18000 µg/mL (≈ 52100 µM)	-0.404	5.6 µM	–	IC50 (WiDr [20]): 0.58 µM
CCCSC[S+]([O-])C[C@H](CO)NC(=O)/C=C/c1c(C)nc(O)nc1O (stereo not given in full)	0.89 µM	-0.665	3 µM	5.5 µM	0.117	–	0.65 µM	0.08 µM	7 µM	0.14 µM	7.5 µM	–	1500 µg/mL (≈ 3850 µM)	–	5 µM	–	Rm [19]: -0.261
CCCCSC[S+]([O-])C[C@H](C)NC(=O)/C=C/c1c(C)nc(O)nc1O (stereo not given in full)	0.16 µM	0.819	3 µM	12.1 µM	1.29	164%	0.09 µM	0.05 µM	1.9 µM	0.05 µM	15 µM	16.5 mg/kg	940 µg/mL (≈ 2430 µM)	0.218	2.5 µM	–	–
CCC[S+]([O-])C[C@H](CO)NC(=O)/C=C/c1c(C)nc(O)nc1O (stereo not given in full)	–	–	140 µM	4.5 µM	–	–	–	0.23 µM	42 µM	0.75 µM	6.2 µM	–	–	–	36 µM	–	–
Cc1nc(O)nc(O)c1/C=C/C(=O)N[C@@H](CO)C[S+]([O-])CSC(C)(C)C (stereo not given in full)	–	–	31 µM	27.5 µM	–	–	–	0.31 µM	900 µM	–	100 µM	–	–	–	–	–	–
CCCCCCCCSC[S+]([O-])C[C@H](CO)NC(=O)/C=C/c1c(C)nc(O)nc1O (stereo not given in full)	0.22 µM	> 2.42	1.6 µM	60 µM	–	151%	0.06 µM	0.25 µM	1.3 µM	0.1 µM	300 µM	29.5 mg/kg	13 µg/mL (≈ 28.3 µM)	0.895	–	4.4 µM	Log Ko [16]: 3.333
CCCCCC[S+]([O-])C[C@H](CO)NC(=O)/C=C/c1c(C)nc(O)nc1O (stereo not given in full)	0.39 µM	0.41	0.75 µM	7.5 µM	–	135%	0.35 µM	0.18 µM	0.14 µM	0.14 µM	5 µM	1.6 mg/kg	890 µg/mL (≈ 2310 µM)	0.235	–	3 µM	Log Ko [16]: 1.111
